Calls of active or inactive are those of the source. No cut-off for these calls is given here.
Legend:
Apelin receptor [1] = biological target: T1, Apelin receptor (Homo sapiens, UniProt P35414); experiment: Agonist activity at human APJ receptor expressed in cells c-expressing Galphaq16 assessed as calcium mobilization by FLIPR assay; assay type: functional, cell-based
T1 sequence (P35414 whole entry): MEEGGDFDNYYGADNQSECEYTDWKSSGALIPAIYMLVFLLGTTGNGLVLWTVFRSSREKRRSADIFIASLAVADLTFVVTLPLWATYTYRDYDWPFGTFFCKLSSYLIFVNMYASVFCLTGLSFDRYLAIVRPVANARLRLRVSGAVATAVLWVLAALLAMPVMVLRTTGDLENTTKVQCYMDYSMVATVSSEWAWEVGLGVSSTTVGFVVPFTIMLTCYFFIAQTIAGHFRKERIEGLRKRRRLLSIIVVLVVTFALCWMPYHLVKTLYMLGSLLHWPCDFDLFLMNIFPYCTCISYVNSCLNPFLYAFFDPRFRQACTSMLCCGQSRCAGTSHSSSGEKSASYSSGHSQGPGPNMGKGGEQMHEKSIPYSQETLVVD
Procedure, shortened: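 Human APJ-Gαq16 stable cells lifted non-enzymatically, plated 30,000/well, grown 24 h at 37 C to confluence. Loaded with Calcium 5 dye in HBSS with 20 mM HEPES, 1% BSA, 10 µM probenecid, 1 h at 37 C. FLIPR Tetra read ~17 sec baseline, then added agonist at 10x; pyr-apelin-13 as reference.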

[2] = biological target: Neurotensin receptor type 1 (Rattus norvegicus) (UniProt P20789); experiment: Agonist activity at rat NTS1 receptor expressed in CHOK1 cells assessed as calcium mobilization by FLIPR assay; assay type: functional, cell-based; details: CHO-K1
Chain of Neurotensin receptor type 1 (Rattus norvegicus) (P20789 whole entry): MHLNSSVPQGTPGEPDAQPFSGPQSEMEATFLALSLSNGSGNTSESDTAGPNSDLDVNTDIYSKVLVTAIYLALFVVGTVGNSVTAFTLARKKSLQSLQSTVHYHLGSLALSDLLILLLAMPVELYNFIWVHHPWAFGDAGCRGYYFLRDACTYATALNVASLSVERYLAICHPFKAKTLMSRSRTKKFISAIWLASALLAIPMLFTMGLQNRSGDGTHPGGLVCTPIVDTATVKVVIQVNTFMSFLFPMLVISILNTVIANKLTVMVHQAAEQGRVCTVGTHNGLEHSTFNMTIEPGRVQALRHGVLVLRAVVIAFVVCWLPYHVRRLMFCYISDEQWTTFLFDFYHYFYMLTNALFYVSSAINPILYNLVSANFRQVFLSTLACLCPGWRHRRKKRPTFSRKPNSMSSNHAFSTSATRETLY

[3] = biological target: T2, Neurotensin receptor type 2 (Rattus norvegicus) (UniProt Q63384); experiment: (§1) Partial agonist activity at rat NTS2 receptor expressed in CHOK1 cells assessed as calcium mobilization by FLIPR assay; assay type: functional, cell-based; details: CHO-K1
T2 sequence (whole entry): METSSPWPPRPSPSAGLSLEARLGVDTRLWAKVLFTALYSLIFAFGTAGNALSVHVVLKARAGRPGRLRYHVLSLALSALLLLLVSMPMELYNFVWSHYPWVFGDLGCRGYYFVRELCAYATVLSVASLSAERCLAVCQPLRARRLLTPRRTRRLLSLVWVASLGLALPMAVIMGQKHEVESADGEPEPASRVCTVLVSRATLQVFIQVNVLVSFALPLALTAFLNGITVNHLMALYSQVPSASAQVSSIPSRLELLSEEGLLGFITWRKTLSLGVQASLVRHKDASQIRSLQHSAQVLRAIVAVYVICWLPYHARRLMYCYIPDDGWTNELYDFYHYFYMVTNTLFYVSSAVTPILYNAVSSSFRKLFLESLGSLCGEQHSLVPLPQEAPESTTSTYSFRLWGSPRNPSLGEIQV

[4] = biological target: T3, Neurotensin receptor type 2 (Rattus norvegicus, UniProt Q63384); experiment: as §1; assay type: functional, cell-based, CHO-K1
T3 sequence (Q63384 whole entry): T2 sequence (whole entry)

[5] = biological target: Neurotensin receptor type 1 (Rattus norvegicus) (UniProt P20789); experiment: Antagonist activity against rat NTS1 receptor expressed in CHOK1 cells assessed as calcium mobilization by FLIPR assay; assay type: functional, cell-based; details: CHO-K1
Apelin receptor [6] = biological target: T1, Apelin receptor; experiment: Displacement of [125I]-apelin13 from human APJ receptor expressed in CHOK1 cell membranes after 2 hrs by scintillation counting; parameters: species or system CHO-K1

Row | SMILES | EC50 (Apelin receptor [1]) [µM] | other results
1 | COc1cccc(OC)c1-c1cc(C(=O)N[C@@H](CC(C)C)C(=O)O)nn1-c1ccc(F)cc1 | > 30 | –
2 | COc1cccc(OC)c1-c1cc(C(=O)N[C@@H](CCC2CCCCC2)CC(=O)O)nn1-c1ccc(F)cc1 | – | Activity [2]: inactive; Emax [3]: 23%; EC50 [4]: 3.41 µM; Activity [5]: inactive
3 | COc1cccc(OC)c1-c1cc(C(=O)N[C@H](CC(=O)O)CC(C)C)nn1-c1ccc(F)cc1 | 9.4 | Ki (Apelin receptor [6]): 0.6 µM
4 | COc1cccc(OC)c1-c1cc(C(=O)N[C@H](C(=O)NCC(=O)O)C2CCCCC2)nn1-c1ccc(F)cc1 | > 30 | –
5 | COc1cccc(OC)c1-c1cc(C(=O)N[C@H](C(=O)NO)C2CCCCC2)nn1-c1ccc(F)cc1 | > 30 | –
6 | COc1cccc(OC)c1-c1cc(C(=O)N[C@H]2CC[C@H](C(=O)O)CC2)nn1-c1ccc(F)cc1 | > 30 | –
7 | COc1cccc(OC)c1-c1cc(C(=O)N[C@H](C(=O)O)C(C)C)nn1-c1ccc(F)cc1 | > 30 | –
8 | COc1cccc(OC)c1-c1cc(C(=O)N[C@@H](C(=O)O)C2CCCCC2)nn1-c1ccc(F)cc1 | > 30 | –
9 | COc1cccc(OC)c1-c1cc(C(=O)N[C@H](C(=O)O)C2CCCCC2)n(-c2ccc(F)cc2)n1 | > 30 | –
10 | COc1cccc(OC)c1-c1cc(C(=O)N[C@@H](CCC(N)=O)C(=O)O)nn1-c1ccc(F)cc1 | > 30 | –
11 | COc1cccc(O)c1-c1cc(C(=O)N[C@H](C(=O)O)C2CCCCC2)nn1-c1ccc(F)cc1 | > 30 | –
12 | COc1cccc(OC)c1-c1cc(C(=O)N[C@@H](CCCCN)C(=O)O)nn1-c1ccc(F)cc1 | > 30 | –
13 | COc1cccc(OC)c1-c1cc(C(=O)N[C@H](C(=O)O)c2ccccc2)nn1-c1ccc(F)cc1 | > 30 | –
14 | COC(=O)[C@@H](NC(=O)c1cc(-c2c(OC)cccc2OC)n(-c2ccc(F)cc2)n1)C1CCCCC1 | > 30 | –
15 | COc1cccc(OC)c1-c1cc(C(=O)NC2(C(=O)O)CCCCC2)nn1-c1ccc(F)cc1 | > 30 | –
16 | COc1cccc(OC)c1-c1cc(C(=O)NC2(C(=O)O)C3CC4CC(C3)CC2C4)nn1-c1ccc(F)cc1 (configuration not stated) | > 30 | –
17 | COc1cccc(OC)c1-c1cc(C(=O)N2CC[C@H](C(=O)O)C2)nn1-c1ccc(F)cc1 | > 30 | –
18 | O=C(N[C@H](C(=O)O)C1CCCCC1)c1cc(-c2ccccc2)n(-c2ccc(F)cc2)n1 | > 30 | –
19 | COc1cccc(OC)c1-c1cc(C(=O)NC(CC(=O)O)C2CCCCC2)nn1-c1ccc(F)cc1 (single isomer, unassigned) | – | Activity [2]: inactive; Emax [3]: 57%; Activity [5]: inactive
20 | COc1cccc(OC)c1-c1cc(C(=O)N[C@H](C(N)=O)C2CCCCC2)nn1-c1ccc(F)cc1 | > 30 | –

Further lines, with some results ahead:

Row | EC50 (Apelin receptor [1]) [µM] | SMILES | other results
21 | > 30 | COc1cccc(OC)c1-c1cc(C(=O)N[C@H](C(=O)N(C)C)C2CCCCC2)nn1-c1ccc(F)cc1 | –
22 | > 30 | COc1cccc(OC)c1-c1cc(C(=O)Nc2ccccc2C(=O)O)nn1-c1ccc(F)cc1 | –
23 | > 30 | COc1cccc(OC)c1-c1cc(C(=O)NCC2CCCCC2)nn1-c1ccc(F)cc1 | –
24 | > 30 | COc1cccc(OC)c1-c1cc(C(=O)N[C@H](C(=O)NCc2ccccc2)C2CCCCC2)nn1-c1ccc(F)cc1 | –
25 | > 30 | O=C(N[C@H](C(=O)O)C1CCCCC1)c1cc(-c2c(O)cccc2O)n(-c2ccc(F)cc2)n1 | –
26 | > 30 | Cc1cc(C(=O)N[C@H](C(=O)O)C2CCCCC2)nn1-c1ccc(F)cc1 | –
27 | > 30 | COC(=O)CNC(=O)[C@@H](NC(=O)c1cc(-c2c(OC)cccc2OC)n(-c2ccc(F)cc2)n1)C1CCCCC1 | –
28 | > 30 | COc1cccc(OC)c1-c1cc(C(=O)N[C@@H](Cc2ccccc2)C(=O)O)nn1-c1ccc(F)cc1 | –
29 | > 30 | COc1cccc(OC)c1-c1cc(C(=O)N[C@@H](CCCCNC(=O)OC(C)(C)C)C(=O)O)nn1-c1ccc(F)cc1 | –
30 | 3 | COc1cccc(OC)c1-c1cc(C(=O)N[C@@H](CCc2ccccc2)CC(=O)O)nn1-c1ccc(F)cc1 | Ki (Apelin receptor [6]): 3 µM
